We go through ten molecules from publication PMC11661184 (bioRxiv, 2024).

This assay has as its system CaM (Calmodulin-agarose). The experiment in a line: CaM-agarose pulldown of TRPA1 constructs. The conditions noted are these: for CaM binding of MBP-tagged C-terminal peptides: expressed in HEK293T; for CaM binding of truncated hTRPA1 constructs: CaM-agarose pulldown, HEK293T lysate, immunoblot; for CaM binding at basal Ca2+ concentration: n=3 independent experiments. Type of assay: binding. A digest of the protocol:
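HEK293T cells were transfected with tagged TRPA1 constructs and lysed after 16-24 h in Tris pH 8.0 buffer containing 5 mM DDM and 500 µM EGTA. Free Ca²⁺ was set with CaCl₂, calculated from EGTA constants. 100 µg lysate was incubated with CaM-agarose for 1 h at 4 °C, washed, then eluted with 5 mM EGTA. Detection was by anti-FLAG or anti-MBP immunoblot, with tubulin input control. Enrichment is relative to the maximum within each replicate.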

Positions count from the first letter of the chain named. Names and notes keep the numbering of the source. No end group written: not given here.

As for “hTRPA1^1099–1119: MBP-tagged smaller fragment of hTRPA1 C-terminus (RNSRWNTVLRAVKAKTHHLEP; also: MBP-tagged)”, the “CaM binding of MBP-tagged C-terminal peptides” value (absence or presence of Ca2+) is “bound CaM in a Ca^2+-dependent manner”.
Still for that read-out and setting: for “hTRPA1^1079–1119: MBP-tagged full hTRPA1 unresolved C-terminus (EDDDSHCSFQDRFKKEQMEQRNSRWNTVLRAVKAKTHHLEP; also: MBP-tagged)” the value was “bound CaM in a Ca^2+-dependent manner”.
For the molecule WT mouse: WT mouse TRPA1, MBP-tagged, the “CaM binding of TRPA1 species orthologues” value (MBP-tagged constructs, absence or presence of Ca2+, four independent experiments) was “bound CaM in a Ca^2+-dependent manner”.

B1: hTRPA1^S488-T1078: minimal hTRPA1 construct previously used for structural determination, retains the CaMBD (protein)
chain: SPLHFAASYGRINTCQRLLQDISDTRLLNEGDLHGMTPLHLAAKNGHDKVVQLLLKKGALFLSDHNGWTALHHASMGGYTQTMKVILDTNLKCTDRLDEDGNTALHFAAREGHAKAVALLLSHNADIVLNKQQASFLHLALHNKRKEVVLTIIRSKRWDECLKIFSHNSPGNKCPITEMIEYLPECMKVLLDFCMLHSTEDKSCRDYYIEYNFKYLQCPLEFTKKTPTQDVIYEPLTALNAMVQNNRIELLNHPVCKEYLLMKWLAYGFRAHMMNLGSYCLGLIPMTILVVNIKPGMAFNSTGIINETSDHSEILDTTNSYLIKTCMILVFLSSIFGYCKEAGQIFQQKRNYFMDISNVLEWIIYTTGIIFVLPLFVEIPAHLQWQCGAIAVYFYWMNFLLYLQRFENCGIFIVMLEVILKTLLRSTVVFIFLLLAFGLSFYILLNLQDPFSSPLLSIIQTFSMMLGDINYRESFLEPYLRNELAHPVLSFAQLVSFTIFVPIVLMNLLIGLAVGDIAEVQKHASLKRIAMQVELHTSLEKKLPLWFLRKVDQKSTIVYPNKPRSGGMLFHIFCFLFCTGEIRQEIPNADKSLEMEILKQKYRLKDLTFLLEKQHELIKLIIQKMEIISET
As for B1, the “CaM binding of truncated hTRPA1 constructs” value was “failed to bind CaM in vitro”.

B2: hTRPA1^M62-T1078: hTRPA1 construct containing full ARD but lacking the structurally unresolved N- and C-termini (protein)
chain: MDTFFLHYAAAEGQIELMEKITRDSSLEVLHEMDDYGNTPLHCAVEKNQIESVKFLLSRGANPNLRNFNMMAPLHIAVQGMNNEVMKVLLEHRTIDVNLEGENGNTAVIIACTTNNSEALQILLKKGAKPCKSNKWGCFPIHQAAFSGSKECMEIILRFGEEHGYSRQLHINFMNNGKATPLHLAVQNGDLEMIKMCLDNGAQIDPVEKGRCTAIHFAATQGATEIVKLMISSYSGSVDIVNTTDGCHETMLHRASLFDHHELADYLISVGADINKIDSEGRSPLILATASASWNIVNLLLSKGAQVDIKDNFGRNFLHLTVQQPYGLKNLRPEFMQMQQIKELVMDEDNDGCTPLHYACRQGGPGSVNNLLGFNVSIHSKSKDKKSPLHFAASYGRINTCQRLLQDISDTRLLNEGDLHGMTPLHLAAKNGHDKVVQLLLKKGALFLSDHNGWTALHHASMGGYTQTMKVILDTNLKCTDRLDEDGNTALHFAAREGHAKAVALLLSHNADIVLNKQQASFLHLALHNKRKEVVLTIIRSKRWDECLKIFSHNSPGNKCPITEMIEYLPECMKVLLDFCMLHSTEDKSCRDYYIEYNFKYLQCPLEFTKKTPTQDVIYEPLTALNAMVQNNRIELLNHPVCKEYLLMKWLAYGFRAHMMNLGSYCLGLIPMTILVVNIKPGMAFNSTGIINETSDHSEILDTTNSYLIKTCMILVFLSSIFGYCKEAGQIFQQKRNYFMDISNVLEWIIYTTGIIFVLPLFVEIPAHLQWQCGAIAVYFYWMNFLLYLQRFENCGIFIVMLEVILKTLLRSTVVFIFLLLAFGLSFYILLNLQDPFSSPLLSIIQTFSMMLGDINYRESFLEPYLRNELAHPVLSFAQLVSFTIFVPIVLMNLLIGLAVGDIAEVQKHASLKRIAMQVELHTSLEKKLPLWFLRKVDQKSTIVYPNKPRSGGMLFHIFCFLFCTGEIRQEIPNADKSLEMEILKQKYRLKDLTFLLEKQHELIKLIIQKMEIISET
On to B2, for which the “CaM binding of truncated hTRPA1 constructs” value is given as “failed to bind CaM”.

B3: hTRPA1^Δ1–61 (protein)
chain: MDTFFLHYAAAEGQIELMEKITRDSSLEVLHEMDDYGNTPLHCAVEKNQIESVKFLLSRGANPNLRNFNMMAPLHIAVQGMNNEVMKVLLEHRTIDVNLEGENGNTAVIIACTTNNSEALQILLKKGAKPCKSNKWGCFPIHQAAFSGSKECMEIILRFGEEHGYSRQLHINFMNNGKATPLHLAVQNGDLEMIKMCLDNGAQIDPVEKGRCTAIHFAATQGATEIVKLMISSYSGSVDIVNTTDGCHETMLHRASLFDHHELADYLISVGADINKIDSEGRSPLILATASASWNIVNLLLSKGAQVDIKDNFGRNFLHLTVQQPYGLKNLRPEFMQMQQIKELVMDEDNDGCTPLHYACRQGGPGSVNNLLGFNVSIHSKSKDKKSPLHFAASYGRINTCQRLLQDISDTRLLNEGDLHGMTPLHLAAKNGHDKVVQLLLKKGALFLSDHNGWTALHHASMGGYTQTMKVILDTNLKCTDRLDEDGNTALHFAAREGHAKAVALLLSHNADIVLNKQQASFLHLALHNKRKEVVLTIIRSKRWDECLKIFSHNSPGNKCPITEMIEYLPECMKVLLDFCMLHSTEDKSCRDYYIEYNFKYLQCPLEFTKKTPTQDVIYEPLTALNAMVQNNRIELLNHPVCKEYLLMKWLAYGFRAHMMNLGSYCLGLIPMTILVVNIKPGMAFNSTGIINETSDHSEILDTTNSYLIKTCMILVFLSSIFGYCKEAGQIFQQKRNYFMDISNVLEWIIYTTGIIFVLPLFVEIPAHLQWQCGAIAVYFYWMNFLLYLQRFENCGIFIVMLEVILKTLLRSTVVFIFLLLAFGLSFYILLNLQDPFSSPLLSIIQTFSMMLGDINYRESFLEPYLRNELAHPVLSFAQLVSFTIFVPIVLMNLLIGLAVGDIAEVQKHASLKRIAMQVELHTSLEKKLPLWFLRKVDQKSTIVYPNKPRSGGMLFHIFCFLFCTGEIRQEIPNADKSLEMEILKQKYRLKDLTFLLEKQHELIKLIIQKMEIISETEDDDSHCSFQDRFKKEQMEQRNSRWNTVLRAVKAKTHHLEP
On to B3, for which the “CaM binding of truncated hTRPA1 constructs” value is recorded as “did not affect Ca^2+/CaM binding”.

B4: hTRPA1^Δ1079–1119 (protein)
chain: MKRSLRKMWRPGEKKEPQGVVYEDVPDDTEDFKESLKVVFEGSAYGLQNFNKQKKLKRCDDMDTFFLHYAAAEGQIELMEKITRDSSLEVLHEMDDYGNTPLHCAVEKNQIESVKFLLSRGANPNLRNFNMMAPLHIAVQGMNNEVMKVLLEHRTIDVNLEGENGNTAVIIACTTNNSEALQILLKKGAKPCKSNKWGCFPIHQAAFSGSKECMEIILRFGEEHGYSRQLHINFMNNGKATPLHLAVQNGDLEMIKMCLDNGAQIDPVEKGRCTAIHFAATQGATEIVKLMISSYSGSVDIVNTTDGCHETMLHRASLFDHHELADYLISVGADINKIDSEGRSPLILATASASWNIVNLLLSKGAQVDIKDNFGRNFLHLTVQQPYGLKNLRPEFMQMQQIKELVMDEDNDGCTPLHYACRQGGPGSVNNLLGFNVSIHSKSKDKKSPLHFAASYGRINTCQRLLQDISDTRLLNEGDLHGMTPLHLAAKNGHDKVVQLLLKKGALFLSDHNGWTALHHASMGGYTQTMKVILDTNLKCTDRLDEDGNTALHFAAREGHAKAVALLLSHNADIVLNKQQASFLHLALHNKRKEVVLTIIRSKRWDECLKIFSHNSPGNKCPITEMIEYLPECMKVLLDFCMLHSTEDKSCRDYYIEYNFKYLQCPLEFTKKTPTQDVIYEPLTALNAMVQNNRIELLNHPVCKEYLLMKWLAYGFRAHMMNLGSYCLGLIPMTILVVNIKPGMAFNSTGIINETSDHSEILDTTNSYLIKTCMILVFLSSIFGYCKEAGQIFQQKRNYFMDISNVLEWIIYTTGIIFVLPLFVEIPAHLQWQCGAIAVYFYWMNFLLYLQRFENCGIFIVMLEVILKTLLRSTVVFIFLLLAFGLSFYILLNLQDPFSSPLLSIIQTFSMMLGDINYRESFLEPYLRNELAHPVLSFAQLVSFTIFVPIVLMNLLIGLAVGDIAEVQKHASLKRIAMQVELHTSLEKKLPLWFLRKVDQKSTIVYPNKPRSGGMLFHIFCFLFCTGEIRQEIPNADKSLEMEILKQKYRLKDLTFLLEKQHELIKLIIQKMEIISET
B4: the “CaM binding of truncated hTRPA1 constructs” value is listed as “ablated Ca^2+/CaM binding”.

B5: L1107A (protein, UniProt O75762 1-1119, looked up, variant L1107A)
Transient receptor potential …: MKRSLRKMWRPGEKKEPQGVVYEDVPDDTEDFKESLKVVFEGSAYGLQNFNKQKKLKRCDDMDTFFLHYAAAEGQIELMEKITRDSSLEVLHEMDDYGNTPLHCAVEKNQIESVKFLLSRGANPNLRNFNMMAPLHIAVQGMNNEVMKVLLEHRTIDVNLEGENGNTAVIIACTTNNSEALQILLKKGAKPCKSNKWGCFPIHQAAFSGSKECMEIILRFGEEHGYSRQLHINFMNNGKATPLHLAVQNGDLEMIKMCLDNGAQIDPVEKGRCTAIHFAATQGATEIVKLMISSYSGSVDIVNTTDGCHETMLHRASLFDHHELADYLISVGADINKIDSEGRSPLILATASASWNIVNLLLSKGAQVDIKDNFGRNFLHLTVQQPYGLKNLRPEFMQMQQIKELVMDEDNDGCTPLHYACRQGGPGSVNNLLGFNVSIHSKSKDKKSPLHFAASYGRINTCQRLLQDISDTRLLNEGDLHGMTPLHLAAKNGHDKVVQLLLKKGALFLSDHNGWTALHHASMGGYTQTMKVILDTNLKCTDRLDEDGNTALHFAAREGHAKAVALLLSHNADIVLNKQQASFLHLALHNKRKEVVLTIIRSKRWDECLKIFSHNSPGNKCPITEMIEYLPECMKVLLDFCMLHSTEDKSCRDYYIEYNFKYLQCPLEFTKKTPTQDVIYEPLTALNAMVQNNRIELLNHPVCKEYLLMKWLAYGFRAHMMNLGSYCLGLIPMTILVVNIKPGMAFNSTGIINETSDHSEILDTTNSYLIKTCMILVFLSSIFGYCKEAGQIFQQKRNYFMDISNVLEWIIYTTGIIFVLPLFVEIPAHLQWQCGAIAVYFYWMNFLLYLQRFENCGIFIVMLEVILKTLLRSTVVFIFLLLAFGLSFYILLNLQDPFSSPLLSIIQTFSMMLGDINYRESFLEPYLRNELAHPVLSFAQLVSFTIFVPIVLMNLLIGLAVGDIAEVQKHASLKRIAMQVELHTSLEKKLPLWFLRKVDQKSTIVYPNKPRSGGMLFHIFCFLFCTGEIRQEIPNADKSLEMEILKQKYRLKDLTFLLEKQHELIKLIIQKMEIISETEDDDSHCSFQDRFKKEQMEQRNSRWNTVARAVKAKTHHLEP
For the molecule B5, the “CaM binding at basal Ca2+ concentration” value is reported as “partial reduction in binding”.

B6: RK/AA (protein)
chain: B5 Transient receptor potential … with R1102A, A1107L, K1111A
For B6, the “CaM binding at basal Ca2+ concentration” value is reported as “similarly ablated CaM binding”.

B7: Quad: hTRPA1 W1103A/V1106A/L1107A/V1110A (protein)
chain: B5 Transient receptor potential … with W1103A, V1106A, V1110A
As for B7, the “CaM binding at basal Ca2+ concentration” value is “similarly ablated CaM binding”.
